Experiments:
[1] = cited from earlier work
[2] = Stability test of Sec-containing peptides in oxygenated buffer; format: physicochemical; conditions: for β-syn elimination: dehydroalanine-containing peptide (species D) by MS: 96 h in oxygenated KP buffer pH 8.0, 25 °C, positive ESI-MS, linear ion trap; for Deselenization seen as red selenium precipitate / color change: peptide 1 mM in oxygenated KP buffer pH 8.0, 96 h, visual inspection
Method in brief: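 Test peptides incubated in oxygenated KP buffer, pH 8.0, at 25 °C. Aliquots taken at 24, 48 and 96 h and centrifuged to pellet precipitated selenium. For MS, samples from time zero and 96 h were infused through a guard column at 10 μL/min into 100 μL/min 50/50 water/acetonitrile with 0.1% formic acid, using positive ESI and a linear ion trap scan over m/z 200–1800. Tubes with 1 mM peptide were photographed.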

β-syn elimination: dehydroalanine-containing peptide (species D) by MS [2] | Deselenization seen as red selenium precipitate / color change [2] | Molecule | Water solubility [1]
– | – | O=c1c2ccccc2[se]n1-c1ccccc1 [ebselen, 2-phenyl-1,2-benzisoselenazol-3(2H)-one] | not water soluble
absent | no color change was observed | H-(αMe)Sec-Gly-Thr-Thr-Val-Arg-Asp-Tyr-Thr-Gln-OH [peptide 11] | –
β-syn elimination occurred | red precipitate clearly forms | H-Sec-Gly-Thr-Thr-Val-Arg-Asp-Tyr-Thr-Gln-OH [peptide 12] | –
